High-throughput results as filed in PubChem.
Avidin fluor = green autofluorescence of compounds with avidin beads – biophysical, 488/530 nm, flow cytometry, artefact control, profiling panel; compound fluorescence 488/530 nm; active compounds read high; fluorescence (KMESF) at 10 µM; hit rate 0.38% among 220,000; in the data active = fluorescence above about 47
GSH bead fluor = compound fluorescence on glutathione beads, profiling panel, artefact control, biophysical, 488/530 nm, flow cytometry | GSH beads flow cytometry, compound fluorescence 488/530 nm; active compounds read high | hit rate 0.25% among 190,000 | fluorescence (KMESF) at 10 µM; in the data active = fluorescence above about 89;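 note: glutathione beads carrying GST-tagged Bcl family fusion proteins plus one bare bead set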
ABCG2 block = ABCG2 efflux pump inhibitors, primary screen, multiplex with ABCB1, IgMXP3 cells, flow cytometry | inhibition, % at 6.6 µM | JC-1 efflux | hit rate 0.1% among 190,000;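 active = inhibition above 80%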
Target sequence (Q9UNQ0 whole entry, looked up): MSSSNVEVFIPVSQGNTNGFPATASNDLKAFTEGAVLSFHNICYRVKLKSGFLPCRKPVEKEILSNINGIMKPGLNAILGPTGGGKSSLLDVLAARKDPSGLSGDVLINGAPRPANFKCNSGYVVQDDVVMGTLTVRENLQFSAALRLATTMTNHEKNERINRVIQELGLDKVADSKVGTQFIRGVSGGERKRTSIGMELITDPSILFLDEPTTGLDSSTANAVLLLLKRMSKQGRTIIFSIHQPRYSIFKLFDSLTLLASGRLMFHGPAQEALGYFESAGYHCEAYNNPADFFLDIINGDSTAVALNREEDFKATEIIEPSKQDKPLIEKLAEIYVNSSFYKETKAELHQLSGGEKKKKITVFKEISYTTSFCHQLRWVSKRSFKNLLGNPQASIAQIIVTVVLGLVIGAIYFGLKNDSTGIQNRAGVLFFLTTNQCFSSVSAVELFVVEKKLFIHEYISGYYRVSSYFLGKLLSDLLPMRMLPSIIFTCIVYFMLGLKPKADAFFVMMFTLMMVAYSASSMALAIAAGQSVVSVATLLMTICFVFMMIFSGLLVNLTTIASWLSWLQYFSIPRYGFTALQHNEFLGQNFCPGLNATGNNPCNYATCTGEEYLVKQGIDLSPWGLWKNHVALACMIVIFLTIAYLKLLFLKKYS
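Incubation: cells with compound and JC-1, 10 min at 25 °C, rotating, no wash / Test system: IgMXP3 (ABCG2) plus far-red-tagged CCRF-Adr (ABCB1) cells / Compound dosing: one concentration, 6.6 µM final / Also added: JC-1 fluorescent substrate / Evaluation: efflux inhibition in percent versus controls / Detection: flow cytometry, 530 nm JC-1 signal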
L major viab = Leishmania major promastigote growth inhibition, primary screen; inhibition, % at 10 µM; Leishmania major promastigotes, resazurin fluorescence viability; hit rate 9% among 200,000;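 note: promastigotes grown with compound for 44 hours at 28 °C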
PKD1 kinase inh = inhibitors of human PKD1 kinase, biochemical, fluorescence polarization | hit rate 0.056% among 200,000 | inhibition, % (no concentration beside the values) | PKD1 kinase fluorescence polarization assay | AID 797, 2007
ABCB1 inh = ABCB1 efflux pump inhibitors, primary screen, cell-based, multiplex, flow cytometry, ABCG2 counter-screen | ATP-dependent translocase ABCB1 (Homo sapiens), P08183 | CCRF-Adr cells, JC-1 efflux | inhibition, % at 6.6 µM | hit rate 0.067% among 190,000; in the data active = inhibition above about 40%;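 note: higher value means more JC-1 retained so stronger ABCB1 efflux block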
Numbers stand for hits. The sample as a whole holds a higher share of hits than the screen did. Cut-off read from the data, not from the text of the source, unless noted: active = inhibition above about 50%; inactive = the rest.

`CC(Sc1nc(-c2ccco2)nc2c1c(=O)n(C)c(=O)n2C)C(=O)O` (centres undefined) gave Avidin fluor inactive.
CCCCN(C(=O)c1cccc2c(=O)c(C)c(-c3ccccc3)oc12)c1ccccc1 was read as Avidin fluor inactive, GSH bead fluor inactive, ABCG2 block inactive, L major viab 72.9, PKD1 kinase inh inactive and ABCB1 inh inactive.
Screening CCN(CC)CCCNC(=O)c1cc2c(-c3ccc(Cl)cc3)nn(C)c2s1 returned Avidin fluor inactive, GSH bead fluor inactive, ABCG2 block inactive, L major viab 100, PKD1 kinase inh inactive and ABCB1 inh inactive.
`COCCOC(=O)C(C#N)c1nc2ccccc2nc1N1CCN(Cc2ccccc2)CC1` (centres undefined) gave Avidin fluor inactive, GSH bead fluor inactive, ABCG2 block inactive, L major viab inactive, PKD1 kinase inh inactive and ABCB1 inh inactive.
`CC(=O)c1cccc(Nc2nc(-c3cccc([N+](=O)[O-])c3)cs2)c1` gave Avidin fluor inactive, GSH bead fluor inactive, ABCG2 block inactive, L major viab inactive, PKD1 kinase inh inactive and ABCB1 inh inactive.
Screening CC(=O)Nc1nc(-c2cc([N+](=O)[O-])cs2)cs1 returned Avidin fluor inactive, GSH bead fluor inactive, ABCG2 block inactive, L major viab 75, PKD1 kinase inh inactive and ABCB1 inh inactive.
Screening CCCCCCCOC(=O)C[N+](C)(C)CCOC1CC2CCC1(C)C2(C)C (centres undefined) returned Avidin fluor inactive, GSH bead fluor inactive, ABCG2 block inactive, L major viab 100, PKD1 kinase inh inactive and ABCB1 inh inactive.
O=c1c([N+](=O)[O-])cccn1Cc1cccc(Cl)c1 was read as Avidin fluor inactive, GSH bead fluor inactive, ABCG2 block inactive, L major viab inactive, PKD1 kinase inh inactive and ABCB1 inh inactive.
Screening CCOCCCNC(=O)CSc1ccccc1 returned Avidin fluor 51, GSH bead fluor inactive, ABCG2 block inactive, L major viab inactive, PKD1 kinase inh inactive and ABCB1 inh inactive.
For COc1ccc(NC(=O)N2CCN(c3nc4ccccc4n3C(C)C)CC2)cc1 the results were Avidin fluor inactive, GSH bead fluor inactive, ABCG2 block inactive, L major viab inactive, PKD1 kinase inh inactive and ABCB1 inh inactive.
`CN(C)S(=O)(=O)c1cccc(C(=O)OCC(=O)N2c3ccccc3NC(=O)C2(C)C)c1` gave Avidin fluor inactive, GSH bead fluor inactive, ABCG2 block inactive, L major viab inactive, PKD1 kinase inh inactive and ABCB1 inh inactive.
COc1cc(OC)cc(C(=O)OCc2ccc([N+](=O)[O-])cc2)c1 was read as Avidin fluor inactive, GSH bead fluor inactive, ABCG2 block inactive, L major viab inactive, PKD1 kinase inh inactive and ABCB1 inh inactive.
N#Cc1c(C(F)(F)F)cc(-c2ccccc2)nc1SCC(=O)Nc1sc2c(c1C#N)CCC2 was read as Avidin fluor inactive, GSH bead fluor inactive, ABCG2 block inactive, L major viab inactive, PKD1 kinase inh inactive and ABCB1 inh inactive.
For c1ccc2c(c1)oc1c(Nc3ccc(CN4CCOCC4)cc3)ncnc12 the results were Avidin fluor inactive, GSH bead fluor inactive, ABCG2 block inactive, L major viab 89.2, PKD1 kinase inh inactive and ABCB1 inh inactive.
For CCOC(=O)C1=C(C)N=C2SC(C(=O)OC)=CC(=O)N2C1c1cc(OC)c(OC)c(OC)c1 (centres undefined) the results were Avidin fluor inactive, GSH bead fluor inactive, ABCG2 block inactive, L major viab inactive, PKD1 kinase inh inactive and ABCB1 inh inactive.
Screening CC(=O)Nc1ccc(/C=N/Nc2nc3ccccc3[nH]2)cc1 returned Avidin fluor inactive, GSH bead fluor inactive, ABCG2 block inactive, L major viab 100, PKD1 kinase inh inactive and ABCB1 inh inactive.
For CCOC(=O)C1CCN(C(=O)COC(=O)CNC(=O)c2ccc(OC)cc2)CC1 the results were Avidin fluor inactive, GSH bead fluor inactive, ABCG2 block inactive, L major viab inactive, PKD1 kinase inh inactive and ABCB1 inh inactive.
Screening O=C(Cn1cnc2cc([N+](=O)[O-])ccc2c1=O)NCCc1ccc(F)cc1 returned Avidin fluor inactive, GSH bead fluor inactive, ABCG2 block inactive, L major viab inactive, PKD1 kinase inh inactive and ABCB1 inh inactive.
For Cc1cccc(C(=O)O/N=C/c2c(N3CCOCC3)n(C)c3ccccc23)c1 the results were Avidin fluor inactive, GSH bead fluor inactive, ABCG2 block inactive, L major viab 98.9, PKD1 kinase inh inactive and ABCB1 inh inactive.
For CCCCNC(=O)C(Cc1ccccc1)NS(=O)(=O)c1ccc2c(c1)c(=O)n(C)c(=O)n2C (centres undefined) the results were Avidin fluor inactive, GSH bead fluor inactive, ABCG2 block inactive, L major viab inactive, PKD1 kinase inh inactive and ABCB1 inh inactive.
For N#C/C(=C(/O)C(Cl)(Cl)Cl)c1nc2ccccc2[nH]1 the results were Avidin fluor inactive.
`COC(=O)[C@@]1(Cc2ccc(F)cc2)[C@H]2c3cc(C(=O)N(C)C)n(C[C@H](O)CO)c3C[C@H]2CN1C(=O)c1ccccc1` gave Avidin fluor inactive, GSH bead fluor inactive, ABCG2 block inactive, L major viab inactive, PKD1 kinase inh inactive and ABCB1 inh inactive.
`Cc1cc(C)c2sc(NNC(=O)c3ccc(S(=O)(=O)N4CCc5ccccc5C4)cc3)nc2c1` gave Avidin fluor inactive, GSH bead fluor inactive, ABCG2 block inactive, L major viab 99, PKD1 kinase inh inactive and ABCB1 inh inactive.
For CCCC(=O)Nc1nc(-c2ccc(Cl)s2)cs1 the results were Avidin fluor inactive, GSH bead fluor inactive, ABCG2 block inactive, L major viab inactive, PKD1 kinase inh inactive and ABCB1 inh inactive.
COc1ccc(S(=O)(=O)N2CCCN(Cc3cccc(F)c3)CC2)cc1 was read as Avidin fluor inactive, GSH bead fluor inactive, ABCG2 block inactive, L major viab 89.7, PKD1 kinase inh inactive and ABCB1 inh inactive.
Screening O=C(Cn1cc(C(=O)c2ccco2)c2ccccc21)NC1CC1 returned Avidin fluor inactive, GSH bead fluor inactive, ABCG2 block inactive, L major viab inactive, PKD1 kinase inh inactive and ABCB1 inh inactive.
`CCC(=O)NNC(=O)CCC(=O)Nc1cccc(Cl)c1C` gave Avidin fluor inactive, GSH bead fluor inactive, ABCG2 block inactive, L major viab inactive, PKD1 kinase inh inactive and ABCB1 inh inactive.
For COc1ccccc1NC(=S)N(CCc1ccc(OC)c(OC)c1)Cc1ccccn1 the results were Avidin fluor inactive, GSH bead fluor inactive, ABCG2 block inactive, L major viab inactive, PKD1 kinase inh inactive and ABCB1 inh inactive.
O=[N+]([O-])c1cc(C(F)(F)F)ccc1N1CCN(S(=O)(=O)c2ccc3c(c2)CCCC3)CC1 was read as Avidin fluor inactive, GSH bead fluor inactive, ABCG2 block inactive, L major viab 67, PKD1 kinase inh inactive and ABCB1 inh inactive.
For O=C(Nc1cccc([N+](=O)[O-])c1)C1C2CC/C=C\CCC21 (centres undefined) the results were Avidin fluor inactive.
COc1ccc(CCNc2c3ccccc3nc3ccccc23)cc1OC was read as Avidin fluor inactive.
CC(C)(C)NC(=O)C(c1c[nH]c2ccccc12)N(C(=O)Cn1nnc(-c2ccc(Cl)cc2)n1)c1ccccc1F (centres undefined) was read as Avidin fluor inactive, GSH bead fluor inactive, ABCG2 block inactive, L major viab 50.6, PKD1 kinase inh inactive and ABCB1 inh inactive.
